The values that follow come from article PMC11920041 (NPJ Parkinson's Disease, 2025).

The conditions of series [1]: cited from earlier work.
The conditions of series [2]: mice; cited from earlier work.
The subject of a further series is AADC. The conditions noted are these: cited from earlier work.
A further series deals with tyrDC. The conditions noted are these: cited from earlier work.
The conditions of series [3]: concomitant use in patients with PD; cited from earlier work.
Series [4] concerns small intestinal bacterial overgrowth (SIBO). The conditions noted are these: eradication of SIBO in patients with PD; cited from earlier work.
The conditions of series [5]: administered in combination with carbidopa; cited from earlier work.
Series [6] is classed as in vivo. The conditions noted are these: human, plasma, oral, median [interquartile range]; for AUC: up to 3 h. The method, boiled down:
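Fasting ≥12 h after last meal, dosing from 9:00 a.m.; PD patients on oral levodopa, diagnosed by UK Brain Bank criteria; no concomitant magnesium oxide or prokinetics. Blood via indwelling catheter before and 15–180 min after dose; centrifuged 1000 g, 10 min, 4 °C; plasma stored −80 °C; HPLC-ECD. Cmax and Tmax taken from the curve; AUC to 3 h by linear trapezoidal rule.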

Setting [7] is: female, female patients, n = 12.

Read-outs that look alike come from different tables or passages of the source.

As for `[O]=[Mg]` [magnesium oxide], the “effect of concomitant use on bioavailability of levodopa” value in series [1] was “may reduce”.
Take `N[C@@](CF)(Cc1ccc(O)cc1)C(=O)O` [AFMT, (S)-α-fluoromethyltyrosine]: the “effect of concomitant use on levodopa Cmax” value in series [2] is on record as “increased”. Besides, the “effect on AADC” value with AADC is listed as “without affecting AADC”. The “inhibition of tyrDC-mediated levodopa decarboxylation” value with tyrDC is “selective inhibitor”.
With `COc1ccc2nc([S@@+]([O-])Cc3ncc(C)c(OC)c3C)[nH]c2c1` [esomeprazole], in series [3], the “effect on levels of carbidopa in the plasma” value is “without affecting” and the “effect on levels of levodopa in the plasma” value is given as “reduced”.
As for `CO[C@H]1/C=C/O[C@@]2(C)Oc3c(C)c(O)c4c(O)c(c5c(nc6cc(C)ccn65)c4c3C2=O)NC(=O)/C(C)=C\C=C\[C@H](C)[C@H](O)[C@@H](C)[C@@H](O)[C@@H](C)[C@H](OC(C)=O)[C@@H]1C` [rifaximin], the “effect on motor fluctuations” value in series [4] is reported as “improves motor fluctuations”.
As for `N[C@@H](Cc1ccc(O)c(O)c1)C(=O)O` [levodopa], in series [5], the half-life result was “approximately 90 min”. In series [6] (setting [7]), this compound yielded an AUC of 12.7 µM·h and a Cmax of 10.4 µM. Besides, the time to peak (Tmax) in series [6] (low levodopa Cmax group (< 9 μmol/L), n = 11) is 45 min. Also, in series [6] (male, male patients, n = 9), the AUC is 6.95 µM·h, the Cmax came to 4.88 µM and the Tmax was 45 min.

Usually AUC stands for the area under the concentration-time curve, a measure of exposure. A higher AUC goes with high exposure. Broadly, the Cmax is the peak of the concentration-time curve. The term Tmax denotes the time from dosing to the highest level.
